Data as given in ChEMBL document CHEMBL1132467, “Structural specificity of chloroquine-hematin binding related to inhibition of hematin polymerization and parasite growth” (J Med Chem, 1999).

What was measured:
[1] = tested on: Plasmodium falciparum; test: Parasite growth in chloroquine-sensitive Plasmodium falciparum NF54; assay type: functional, organism-based
Method in brief: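 P. falciparum NF54 or K1 was maintained by the Trager-Jensen culture method with minor variations. Growth inhibition was measured by a semiautomated microdilution assay on asynchronous stock cultures.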

[2] = tested on: Plasmodium falciparum; test: Parasite growth in chloroquine-resistant Plasmodium falciparum K1
[3] = Association constant evaluated towards Hematin mu-oxo dimer
[4] = target: hematin (cell-free polymerization, no protein); test: Inhibition of hematin polymerization

Row | SMILES | Ka [3] [M⁻¹] | IC50 [4] [µM] | IC50 [1] [µM] | IC50 [2] [µM]
1 | CCC(CC)CCCC(C)Nc1ccnc2cc(Cl)ccc12 (stereo not given) | 79000 | – | 0.054 | 0.2
2 | CCN(CC)CCCC(C)Nc1ccnc2cc(N)ccc12 (stereo not given) | 290000 | > 2500 | 2.6 | 4.3
3 | CCN(CC)CC(C)Nc1ccnc2cc(Cl)ccc12 (stereo not given) | 270000 | 18 | 0.041 | 0.093
4 | CCN(CC)CCCC(C)Nc1ccnc2cc([N+](=O)[O-])ccc12 (stereo not given) | 290000 | – | 0.015 | 0.068
5 | Nc1ccnc2cc(Cl)ccc12 | 52000 | – | 1.7 | 1
6 | CCN(CC)CCCCC(C)Nc1ccnc2cc(Cl)ccc12 (stereo not given) | 150000 | – | 0.024 | 0.42
7 | CCN(CC)CCCC(C)Nc1c(C)cnc2cc(Cl)ccc12 (stereo not given) | 150000 | 15 | 0.02 | 0.059
8 | CCN(CC)CCCC(C)Nc1ccnc2ccc(Cl)cc12 (stereo not given) | – | > 2500 | 0.17 | 4.9

Continued, in another order:

Row | Ka [3] [M⁻¹] | IC50 [4] [µM] | SMILES | IC50 [1] [µM] | IC50 [2] [µM]
9 | 46000 | 70 | CCNc1ccnc2cc(Cl)ccc12 | 0.82 | 0.87
10 | 85000 | > 2500 | CCN(CC)CCCC(C)Nc1ccnc2ccccc12 (stereo not given) | 0.35 | 8
11 | 180000 | 15 | CCNCCCC(C)Nc1ccnc2cc(Cl)ccc12 (stereo not given) [DESETHYLCHLOROQUINE] | 0.045 | 1.3
12 | 91000 | – | CCN(CC)CCCC(C)Nc1cc(C)nc2cc(Cl)ccc12 (stereo not given) | 0.15 | 1.1
13 | 120000 | – | CCN(CC)CCCC(C)Nc1ccnc2cc(Br)ccc12 (stereo not given) | 0.093 | 1.4
